Reference: publication PMC11914484 (Scientific Reports, 2025)
Values belong to the molecule of their own block, whether it stands above or below them. Ends that are not written are not given here.

What was measured:
[1] = Plasma stability, mini-pig plasma; format: in vitro ADME
In short: (§1)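 K2-EDTA plasma from male animals of each species was incubated with the test compound (1 µM) at 37 °C for 0–4 h, with propantheline bromide (1 µM) as control. Intact compound remaining was measured by LC-MS to give the half-life.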

[2] = Plasma stability, rabbit plasma; format: in vitro ADME
In short: as §1

[3] = Plasma stability, rat plasma; format: in vitro ADME
In short: as §1

[4] = Plasma stability, dog plasma; format: in vitro ADME
In short: as §1

female Wistar rats = conditions: initial studies; cited from earlier work
plasma proteins [5] = test: Plasma protein binding by rapid equilibration dialysis; format: in vitro ADME, rat
In short: (§2)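 Rapid equilibrium dialysis used K2-EDTA plasma from male animals of each species. The test compound (5 µM) was incubated for 2 h at 37 °C, with propranolol (1 µM) as control. Samples were analysed by LC-MS/MS, with response taken as the analyte-to-internal-standard peak area ratio. Unbound fraction = receiver-side response / donor-side response.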

[6] = system: male and female New Zealand White rabbits; test: 14-Day repeated tolerability/toxicity study, intranasal; format: in vivo, rabbit; conditions: male and female rabbits, 0.1, 1 and 5 mg/kg BW/day, 14 days
In short: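 GLP study run by a contract lab. Male and female New Zealand White rabbits were dosed intranasally with the test compound daily for 14 days at 0.1, 1.0 and 5.0 mg/kg body weight/day, followed by a 14-day recovery period, with toxicokinetics. Read-outs: local reaction, mortality, clinical signs, body weight, food consumption, clinical pathology, ophthalmoscopy, organ weight, haematology, coagulation, clinical chemistry and histopathology of a full tissue list.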

Safety of AmyP53 in mice = format: in vivo, mouse
In short: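 C57BL/6 mice. Preliminary safety run in 5 young (4-month-old) mice: intranasal test compound, then 10 min later stereotaxic SNpc injection of test compound, then daily intranasal dosing for 7 days. Full study used 7 per group: saline, human α-synuclein protofibrils (50 µM in 0.9% NaCl, pre-incubated 37 °C for 3 days), or protofibrils plus test compound (100 µM). Injections were bilateral into the SNpc, 2.5 µL, under isoflurane. The co-treated group then received daily intranasal dosing for 35 days.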

[7] = cited from earlier work
plasma proteins [8] = test: Plasma protein binding by rapid equilibration dialysis; format: in vitro ADME, rabbit
In short: as §2

plasma proteins [9] = test: as above; format: in vitro ADME, dog
In short: as §2

plasma proteins [10] = test: as above; format: in vitro ADME, mini-pig
In short: as §2

[11] = system: male and female Wistar rats; test: Dose range finding, intranasal route; format: in vivo, rat; conditions: GLP, 0.2, 1 and 5 mg/kg BW every two days during five days
[12] = system: male and female Sprague Dawley rats; test: 28-Day repeated dose toxicity, intranasal; format: in vivo, rat
rabbit plasma proteins = test: rapid equilibration dialysis
dog plasma proteins = test: rapid equilibration dialysis
rat plasma proteins = test: rapid equilibration dialysis
mini-pig plasma proteins = test: rapid equilibration dialysis
[13] = K2-EDTA plasma from male animals, 400 µL, 1 µM, 37 °C, 0–4 h, cold acetonitrile quench, LC-MS/MS
[14] = 5 mice, intranasal, then SNpc injection of AmyP53, then 7 days daily intranasal
[15] = 35-day treatment, SNpc co-injection then daily intranasal, n = 7 per group
[16] = rats, intranasal administration
[17] = RED, K2-EDTA plasma from male animals, 2 h at 37 °C, AmyP53 5 µM, Propanolol 1 µM, LC-MS/MS

- t1/2 in mini-pig plasma [1, 13]: 2.98 h
- t1/2 in rabbit plasma [2, 13]: 0.283 h
- t1/2 in rat plasma [3, 13]: 3.78 h
- t1/2 in dog plasma [4, 13]: 1.73 h
Molecule: CC(C)[N+](C)(CCOC(=O)C1c2ccccc2Oc2ccccc21)C(C)C [Propantheline, Propantheline bromide, reference compound]

Molecule: KEGVLYVGHHTK [AmyP53]
- maximal tolerated dose, one-week intranasal administration (female Wistar rats): > 5 mg/kg body weight
- maximal tolerated dose, one-week intravenous administration (female Wistar rats): > 80 mg/kg
- fraction unbound at 2 h, 5 µM (plasma proteins [5]; male, rat, K2-EDTA plasma): 0.066
- toxicity / tolerability of repeated intranasal administration in rabbits [6]: no systemic or local toxicity
- half-life at 1 µM ([1]; male, pig, K2-EDTA plasma): 6.07 h
- body mass, preliminary safety assessment (Safety of AmyP53 in mice; [14]): stable
- overall result of preliminary safety assessment (Safety of AmyP53 in mice; [14]): safe
- effect on body weight of treated mice (Safety of AmyP53 in mice; [15]): did not display any significant effect
- impact on overall behavior (Safety of AmyP53 in mice; [15]): did not induce any negative impact
- half-life at 1 µM ([2]; male, rabbit, K2-EDTA plasma): 10 h
- half-life of AmyP53 in the brain ([7]; approximate statement in discussion): about 1 h
- Cmax in brain tissue [7, 16]: 1766 ng/mL
- T1/2 in brain tissue [7, 16]: 1.02 h
- Tmax in brain tissue [7, 16]: 5 min
- fraction unbound at 2 h, 5 µM (plasma proteins [8]; male, rabbit, K2-EDTA plasma): 0.183
- fraction unbound at 2 h, 5 µM (plasma proteins [9]; male, dog, K2-EDTA plasma): 0.154
- half-life at 1 µM ([3]; male, rat, K2-EDTA plasma): 13.1 h
- fraction unbound at 2 h, 5 µM (plasma proteins [10]; male, pig, K2-EDTA plasma): 0.186
- maximal intranasal dose without any signs of toxicity or dysfunction [11]: The maximal intranasal dose of AmyP53 without any signs of toxicity or dysfunction, is greater or equal to 5 mg/kg BW in both male and female Wistar rats.
- half-life at 1 µM ([4]; male, dog, K2-EDTA plasma): 1.38 h
- intranasal no-observed adverse effect level (NOAEL) ([12]; male and female Sprague Dawley rats, GLP, every day for 28 days followed by 14 days of recovery): 5 mg/kg BW/day
- tolerability of repeated intranasal administration, 28 days ([12]; male and female rats, 0.1, 1.0 and 5.0 mg/kg body weight/day, 28 days and 14 days of recovery): well tolerated

Molecule: CC(C)NCC(O)COc1cccc2ccccc12 (stereo not shown) [Propranolol, reference compound]
- bound to plasma protein %, rat plasma (plasma proteins [5]; [17]): 89.8 ±0.1%
- bound to plasma protein %, rabbit plasma (plasma proteins [8]; [17]): 74.8 ±1.1%
- bound to plasma protein %, dog plasma (plasma proteins [9]; [17]): 86.5 ±1.0%
- bound to plasma protein %, mini-pig plasma (plasma proteins [10]; [17]): 85.2 ±0.9%

- bound to plasma protein % (rabbit plasma proteins): 81.7%
- bound to plasma protein % (dog plasma proteins): 84.6%
- bound to plasma protein % (rat plasma proteins): 93.4%
- bound to plasma protein % (mini-pig plasma proteins): 81.4%
Molecule: KEGVLYVGHHTK [AmyP53]
